Only some compounds are listed: those with a hit (about 2.9% of all), similar ones and a draw of the others.
TAG inh: inhibitors of triacylglycerol accumulation, primary screen, cell-based, uHTS, fluorescence, H9c2; H9c2 cells, Nile Red lipid (TAG) fluorescence; cells loaded with 200 µM oleic acid; inhibition, % at 12.5 µM; 230,000 tested, 0.66% active; AID 651582, 2012;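 active = pattern-corrected inhibition of lipid staining of at least 50% with the nuclear-stain viability signal not falling by more than 50%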
T cruzi repl: inhibitors of intracellular T. cruzi growth, primary screen, luminescence, NIH3T3 host cells; T. cruzi beta-gal in NIH3T3, 90 h; inhibition, % (concentration not given with the values); 300,000 tested, 1.4% active; AID 1885, 2009;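 active = mean inhibition across valid replicates above about 55%, limit read from the data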;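 also: signal also drops with host cell toxicity which is not excluded here; higher percent means less beta-gal luminescence so fewer parasites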
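Assay system: NIH/3T3 fibroblasts plus reporter T. cruzi. Amount: NIH/3T3 cells, 5,000 per well. Buffer or medium: DMEM, 2% fetal bovine serum. Doses: compound pinned at 50 nL/well, DMSO. Schedule: ≥90 h infection period, 3 h prior cell attachment. Signal: luminescent β-galactosidase signal after 60 min lysis. Read-out: parasite load inhibition, %.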
hiPSC survival: enhancers of single-cell hiPSC survival, primary screen, ATPlite luminescence; 100% = ROCK inhibitor wells, 0% = DMSO; survival enhancement, % at 20 µM; 360,000 tested, 0.044% active; in the data active = survival enhancement above about 18%;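 also: cells exposed to compounds for 16 hours before the ATP read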
Rev-erbA mod: modulators of Rev-erb alpha DNA binding, primary screen, biochemical, FITC-DNA, fluorescence polarization, uHTS | Rev-erbα–FITC-DNA binding, 90 min | activity, % at 10 µM | 370,000 tested, 0.79% active | AID 1259318, 2017;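 active = activity above about 14%, limit read from the data; passing the limit was not always enough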
Target sequence (P20393 whole entry, looked up): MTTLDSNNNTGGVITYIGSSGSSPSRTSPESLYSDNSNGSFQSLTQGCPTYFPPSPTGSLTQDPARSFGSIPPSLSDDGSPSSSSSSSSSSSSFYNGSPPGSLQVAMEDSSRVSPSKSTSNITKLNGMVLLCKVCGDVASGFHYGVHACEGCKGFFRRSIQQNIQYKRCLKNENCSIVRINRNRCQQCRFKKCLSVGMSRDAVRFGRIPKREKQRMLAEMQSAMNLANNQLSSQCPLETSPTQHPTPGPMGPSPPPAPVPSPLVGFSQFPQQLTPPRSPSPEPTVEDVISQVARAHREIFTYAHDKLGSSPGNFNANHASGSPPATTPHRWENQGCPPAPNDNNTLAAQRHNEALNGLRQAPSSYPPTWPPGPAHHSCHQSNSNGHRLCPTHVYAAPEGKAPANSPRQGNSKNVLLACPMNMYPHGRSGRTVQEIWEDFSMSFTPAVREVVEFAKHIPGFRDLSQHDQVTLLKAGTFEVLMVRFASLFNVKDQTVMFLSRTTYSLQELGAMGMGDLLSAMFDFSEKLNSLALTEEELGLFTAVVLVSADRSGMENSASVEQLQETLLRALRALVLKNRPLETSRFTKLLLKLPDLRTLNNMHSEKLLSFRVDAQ
PG9 binder: binders of HIV-1 gp120 antibody PG9, primary screen, biochemical, TR-FRET. TR-FRET gp120-PG9 antibody binding. 360,000 tested, 0.43% active. inhibition, % at 6.7 µM. HIV-1 gp120 / PG9 antibody interaction; in the data active = inhibition above about 8.5%
beta cell repl: inducers of MIN6 beta-cell proliferation, primary screen, ATP luminescence, uHTS; proliferation, % at 10 µM; MIN6 cells proliferation, ATPlite luminescence, 48 h; cells starved in 0.2% serum; 100% = growth in 10% serum; 330,000 tested, 0.29% active;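 active = compounds whose signal lies at least 3.5 SD above the mean of all wells on their plate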
TAG conf: triacylglycerol accumulation inhibitors, retest, confirmation, cell-based, single concentration, Nile Red fluorescence, H9c2 | shares compounds with TAG inh | H9c2 lipid accumulation; cells loaded with 200 µM oleic acid | inhibition, % at 12.5 µM | 990 tested, 71% active | AID 651629, 2012;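 active = mean inhibition across replicates of 40% or more; inactive = mean inhibition below 40%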
A number is an active result; 0 = inactive; - = no result shown.

SMILES	TAG inh	T cruzi repl	hiPSC survival	Rev-erbA mod	PG9 binder	beta cell repl	TAG conf
CCOc1cc(CNCCCN2CCOCC2)cc(Cl)c1OCC(=O)NC(C)(C)C	-	0	0	0	0	0	-
CCN(CC)S(=O)(=O)c1ccc2oc(C(=O)N3CCc4ccccc4C3)c(C)c2c1	0	0	0	-	-	0	-
CCN1CCN(c2nc(C)c3c(n2)CC(C)CC3=O)CC1 (stereo unspecified)	0	0	0	0	0	0	-
COc1ccc2[nH]c3c(c2c1)CCN1C(=O)C(CC(=O)NCC24CC5CC(CC(C5)C2)C4)C[C@H](C(=O)N2CCOCC2)[C@@]31CCC1CCCC1 (stereo partly specified)	71.9	-	0	0	0	-	72.9
CN(C)CCN(Cc1ccccc1)S(=O)(=O)c1ccc2c(c1)n(C)c(=O)c(=O)n2C	0	0	0	0	0	0	-
CCn1ncc(/C=N/N=C2\CCC3C4CCc5cc(O)ccc5C4CCC23C)c1C (stereo unspecified)	52.2	0	0	0	0	0	47.9
COc1ccc(-c2nn(-c3ccccc3)cc2/C=C/C(=O)OCC(=O)Nc2ccccc2C#N)cc1	67	0	0	0	0	0	77
CC(C)(C)NC(=O)C(c1ccc(-c2ccccc2)cc1)N(C[C@H]1CC[C@@H]([C@@H]2CC[C@H](CO)O2)O1)C(=O)c1ccc2ccccc2c1 (stereo partly specified)	65	-	0	0	0	-	82
COCCCn1c(SCC(=O)Nc2ccc(NC(=O)c3ccco3)c(OC)c2)nc2ccccc2c1=O	62	0	0	0	0	0	0
NC(N)=Nc1ccc(C=C2C=Cc3ccccc32)cc1	60.2	-	0	0	0	-	61.0
CCN(CC)CCn1c2c(c(SCC(=O)Nc3ccc(C)c(F)c3)nc1=O)CCCC2	53	0	0	0	0	0	0
O=C(C[C@H]1C[C@H](C(=O)N2CCOCC2)[C@@]2(CCC3CCCC3)c3[nH]c4ccc(Cl)cc4c3CCN2C1=O)NCC12CC3CC(CC(C3)C1)C2	69.1	-	0	0	0	-	63.2
CCOC(=O)Cc1csc(NC(=O)Cc2ccc([N+](=O)[O-])cc2)n1	0	0	0	0	0	0	-
COc1ccc(OC(C)C(=O)N(C)Cc2nc(-c3ccccc3)no2)cc1 (stereo unspecified)	-	0	0	0	0	0	-
CCOCC(=O)NC1CCc2cc(OC)c(OC)c(OC)c2-c2ccc(SC)c(=O)cc21 (stereo unspecified)	54	-	0	0	0	-	0
COC(=O)[C@@]1(Cc2ccc(OC)cc2)[C@@H]2C(=CC(=O)[C@H]2CC(=O)C(=O)N2CCCC2)CN1C(=O)c1ccccc1	53.1	-	0	-	-	0	54.6
O=C(NCc1ccccc1)[C@@H]1CCCN1C(=O)[C@H]1CCCN1C(=O)c1ccccc1Cl	-	-	-	0	0	-	-
Cc1ccc(C(=O)NCCN2C3=NC[C@H](C(C)C)N3C[C@H]2Cc2ccc(O)cc2)cc1Br	56.6	0	0	0	0	0	40.2
CC(/C=N/NC(=O)c1n[nH]c2c1CCC2)=C\c1ccccc1	72	0	0	0	0	0	0
COc1ccc([C@H]2[C@H](C(=O)OC(C)(C)C)N3N=Cc4ccccc4C3C23C(=O)c2ccccc2C3=O)cc1OC (stereo partly specified)	-	0	0	-	-	0	-
C[C@H](NC(=O)c1nc[nH]c1C(=O)NC(c1ccccc1)c1ccccc1)C(=O)OC(C)(C)C	0	0	0	0	0	0	-
O=C(Cn1sc2ccccc2c1=O)Nc1ccc(F)cc1	0	-	0	0	0	-	-
COc1cccc(-c2cc(C(=O)Nc3ccc(N(C)C(C)=O)cc3)c3cc(Br)ccc3n2)c1	50.3	60.9	0	0	0	0	56.6
CCCCOc1ccc(CSC2=NCCN2)cc1[N+](=O)[O-]	56	66	0	0	0	0	69
OCCCNc1ncnc2oc(-c3ccccc3)c(-c3ccccc3)c12	-	0	0	0	0	0	-
SMILES	TAG inh	T cruzi repl	hiPSC survival	Rev-erbA mod	PG9 binder	beta cell repl	TAG conf
Cc1nc2cc(N)ccc2n1C1CCCCC1	0	0	0	0	0	0	-
COc1ccc(Nc2oc(COc3ccc(Cl)cc3)nc2C#N)cc1	0	0	0	0	0	0	-
COc1ccc(OCCn2c(=N)n(CCO)c3ccccc32)cc1	0	0	0	0	0	0	-
CCOC(=O)c1c(NC(=O)c2ccn(CC)n2)sc2c1CCCC2	-	0	0	0	0	0	-
CN(C)CCCNC(=O)C[C@H]1C[C@H](C(=O)N2CCCCC2)[C@@]2(CCc3ccccc3)c3[nH]c4cc(-c5ccco5)ccc4c3CCN2C1=O	57	-	0	0	0	-	70
COc1ccc(-c2nc(C#N)c(NCc3ccc(F)cc3)o2)cc1OC	-	0	0	0	0	0	-
Cc1ccc(-n2c(=O)[nH]c3cc(C(=O)NC4CCN(Cc5ccccc5)CC4)ccc3c2=O)cc1	75	0	0	0	0	0	0
CN(C)CCCNC(=O)C[C@H]1C[C@H](C(=O)N2CCCCC2)[C@@]2(C)c3[nH]c4cc(-c5ccco5)ccc4c3CCN2C1=O	58	-	0	0	0	-	0
CCOc1ccc2nc(NC(=O)C3CCCN(S(=O)(=O)c4c(C)noc4C)C3)sc2c1 (stereo unspecified)	56.8	-	0	0	0	0	74.8
Cc1cccc(CN2CCN(Cc3cccc4nonc34)CC2CCO)n1 (stereo unspecified)	0	0	0	0	0	0	-
COCCNc1nc(-c2ccc(OC)cc2C)c2sc(-c3ccccc3)cc2n1	60	-	0	0	0	-	0
O=C1C=CC(O)C2(CO)OC12 (stereo unspecified)	81	-	0	0	0	-	86
Cc1cc(/C=N/NC(N)=S)c(C)n1-c1ccc(Cl)cc1	-	0	0	0	0	0	-
c1ccc(-c2noc(CSc3nc4ccccc4o3)n2)cc1	-	0	0	0	0	0	-
Cc1ccc(Nc2nc(OC(C(F)(F)F)C(F)(F)F)nc(N3CCOCC3)n2)cc1	100	0	0	0	0	0	93
Oc1ccc(C[C@H]2CNC(=S)N2CC2CCCN2C[C@H](Cc2ccc(O)cc2)N2C[C@H](Cc3ccc(O)cc3)N(CC3CCCCC3)C2=S)cc1 (stereo partly specified)	75.4	-	0	0	0	-	72.8
O=C(Nc1ccc(S(=O)(=O)N2CCOCC2)cc1)c1ccc([N+](=O)[O-])s1	94.0	72.3	0	0	0	0	89.2

Source: PubChem (several laboratories)
